# Measured values as given in ChEMBL document CHEMBL2407089, “Microwave-assisted synthesis of some new pyrazolopyridines and their antioxidant, antitumor and antimicrobial activities” (Eur J Med Chem, 2013).
# Active and inactive are the calls of the source. The rule behind the calls is not given here.
# Assays:
# MCF7 = experiment: Cytotoxicity against human MCF7 cells by SRB assay; assay type: functional, cell-based
# HepG2 = experiment: Cytotoxicity against human HepG2 cells by SRB assay; assay type: functional, cell-based
# [1] = system: Radical scavenging activity; experiment: Antioxidant activity assessed as DPPH free radical scavenging activity at 50 ug after 30 mins by spectrophotometry; assay type: functional
# In short: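 Each sample (50 μg) dissolved in 1 ml DMSO; 250 μl added to 1 ml DPPH in DMSO (6 mg/50 ml), brought to 3 ml with DMSO. DMSO served as control. Vortexed, kept 30 min in the dark at room temperature, and absorbance read at 517 nm. Scavenging % = [1 − (A sample/A control)] × 100.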
# [2] = system: Radical scavenging activity; experiment: Antioxidant activity assessed as DPPH free radical scavenging activity after 30 mins by spectrophotometry; assay type: functional
# In short: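 EC50, the amount giving half-maximal scavenging, was taken from serial dilutions (5–50 μg/ml) in DMSO run against DPPH in DMSO (6 mg/50 ml stock) to a 3 ml total. Incubated 30 min in the dark at room temperature, with a DMSO control and A517 read-out. Scavenging % = [1 − (A sample/A control)] × 100.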
# Bacillus = experiment: Antimicrobial activity against Bacillus assessed as diameter of inhibition zone at 10 mg/ml after 24 hrs by cut-plug method; assay type: functional
# In short: (§1)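 Bacteria were maintained on nutrient agar and fungi on Sabouraud agar slopes. Testing used the cut-plug technique on nutrient agar, incubated at 30°C for 24 h, and inhibition zone diameters were measured in mm.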
# Escherichia coli = experiment: Antimicrobial activity against Escherichia coli assessed as diameter of inhibition zone at 10 mg/ml after 24 hrs by cut-plug method; assay type: functional; conditions: read-out: DIZ; in short: as §1
# Fusarium oxysporum = experiment: Antifungal activity against Fusarium oxysporum assessed as diameter of inhibition zone at 10 mg/ml after 24 hrs by cut-plug method; assay type: functional; in short: as §1
# Serratia = experiment: Antimicrobial activity against Serratia assessed as diameter of inhibition zone at 10 mg/ml after 24 hrs by cut-plug method; assay type: functional; conditions: read-out: DIZ; in short: as §1
# Penicillium expansum = experiment: Antifungal activity against Penicillium expansum assessed as diameter of inhibition zone at 10 mg/ml after 24 hrs by cut-plug method; assay type: functional; conditions: for zone of inhibition at 10000 µg/mL: read-out: DIZ; in short: as §1
# Enterobacter cloacae = experiment: Antimicrobial activity against Enterobacter cloaca assessed as diameter of inhibition zone at 10 mg/ml after 24 hrs by cut-plug method; assay type: functional; conditions: read-out: DIZ; in short: as §1
EC50 [2] [µg/mL],Structure (SMILES),IC50 (MCF7) [µg/mL],IC50 (HepG2) [µg/mL],Activity [1],diameter of the inhibition zone (DIZ) (Bacillus),zone of inhibition at 10000 µg/mL (Escherichia coli) [mm],diameter of the inhibition zone (DIZ) (Fusarium oxysporum),zone of inhibition at 10000 µg/mL (Serratia) [mm],diameter of the inhibition zone (DIZ) (Penicillium expansum),zone of inhibition at 10000 µg/mL (Enterobacter cloacae) [mm],zone of inhibition at 10000 µg/mL (Penicillium expansum) [mm],zone of inhibition at 10000 µg/mL (Bacillus; read-out: DIZ) [mm],zone of inhibition at 10000 µg/mL (Fusarium oxysporum; read-out: DIZ) [mm]
> 100,c1ccc(-c2cc3ncc4c(-c5cccnc5)nn(-c5ccccc5)c4n3n2)cc1,15.9,17.3,9.47%,–,–,–,–,–,–,–,–,–
38.64,O=C(c1cccnc1)c1cc2c(-c3cccnc3)nn(-c3ccccc3)c2[nH]c1=O,10.1,11,36%,inactive,10.5,inactive,12.5,inactive,11.5,–,–,–
4.21,O=C(c1ccc(F)cc1)c1cc2c(-c3cccnc3)nn(-c3ccccc3)c2[nH]c1=O,8.7,7.8,72.3%,inactive,15,inactive,17.5,inactive,21,–,–,–
–,COc1cccc2c1C(=O)c1c(O)c3c(c(O)c1C2=O)C[C@@](O)(C(=O)CO)C[C@@H]3O[C@H]1C[C@H](N)[C@H](O)[C@H](C)O1 [DOXORUBICIN],–,3.1,–,–,–,–,–,–,–,–,–,–
> 100,N#Cc1cc2c(-c3cccnc3)nn(-c3ccccc3)c2[nH]c1=O,3,3.3,1.14%,–,–,–,–,–,–,–,–,–
–,CCOC(=O)c1cc2c(-c3cccnc3)nn(-c3ccccc3)c2nc1-c1cccnc1,6.9,3.75,inactive,–,–,–,–,–,–,–,–,–
92.85,N#Cc1cc2c(-c3cccnc3)nn(-c3ccccc3)c2[nH]c1=S,2.7,3.9,17%,–,–,–,–,–,–,–,–,–
54.76,Cc1ccc(C(=O)c2cc3c(-c4cccnc4)nn(-c4ccccc4)c3[nH]c2=O)cc1,9.9,8.85,38.9%,inactive,17,inactive,17,–,12.5,10,–,–
80.5,Clc1ccc(-c2cc3ncc4c(-c5cccnc5)nn(-c5ccccc5)c4n3n2)cc1,14.7,16.2,29.4%,–,–,–,–,–,–,–,–,–
53.76,Cc1ccc(-c2cc3ncc4c(-c5cccnc5)nn(-c5ccccc5)c4n3n2)cc1,10.5,12.9,39.6%,–,–,–,–,–,–,–,–,–
3.22,O=C1O[C@H]([C@@H](O)CO)C(O)=C1O [ASCORBIC ACID],–,–,82.8%,–,–,–,–,–,–,–,–,–
8.97,O=C(c1ccc(Cl)cc1)c1cc2c(-c3cccnc3)nn(-c3ccccc3)c2[nH]c1=O,6.45,9,63.6%,inactive,19,inactive,17,inactive,19,–,–,–
–,O=C(N[C@H](CO)[C@H](O)c1ccc([N+](=O)[O-])cc1)C(Cl)Cl [CHLORAMPHENICOL],–,–,–,–,18,–,25.8,–,17,10,21,12
